Assay results from ChEMBL document CHEMBL1777807, “3-Substituted 3-(4-aryloxyaryl)-propanoic acids as GPR40 agonists” (Bioorg Med Chem Lett, 2011).

Assays:
[1] = target: T1, Free fatty acid receptor 1 (Homo sapiens, UniProt O14842); experiment: Agonist activity at human GPR40 expressed in CHO cells assessed as intracellular calcium mobilization by FLIPR assay; type: functional, cell-based
How it was run: (§1)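 Intracellular calcium flux read on a fluorometric imaging plate reader, giving EC50 (nM). Each reported value is the mean of at least 3 experiments, with standard deviations below 75% of the average.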

[2] = target: Free fatty acid receptor 1 (Mus musculus, UniProt Q76JU9); experiment: Agonist activity at mouse GPR40 expressed in CHO cells assessed as intracellular calcium mobilization by FLIPR assay; type: functional, cell-based; how it was run: as §1
[3] = target: T1, Free fatty acid receptor 1; experiment: Inhibition of human GPR40 expressed in CHO cells by SPA based binding assay; type: cell-based
How it was run: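 Scintillation proximity binding assay using receptor isolated from CHO cells overexpressing human GPR40, giving IC50 (nM). Each value is the mean of at least 3 experiments, with standard deviations below 75% of the average.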

[4] = target: Cytochrome P450 3A4 (Homo sapiens, UniProt P08684); experiment: Inhibition of CYP3A4; type: ADME
[5] = target: Voltage-gated inwardly rectifying potassium channel KCNH2 (Homo sapiens, UniProt Q12809); experiment: Inhibition of human ERG
[6] = target: Cytochrome P450 2D6 (Homo sapiens, UniProt P10635); experiment: Inhibition of CYP2D6; type: ADME
[7] = target: Cytochrome P450 2C9 (Homo sapiens, UniProt P11712); experiment: Inhibition of CYP2C9; type: ADME
[8] = target: T1, Free fatty acid receptor 1; experiment: Agonist activity at human GPR40 expressed in HEK293 cells assessed as [3H]IP3 production in presence of 10% human serum; type: functional, cell-based
How it was run: (§2)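 IP3 production was measured in human cells as EC50 (nM). One condition included 10% human serum and the other 0.4% serum albumin, to reflect plasma protein binding.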

[9] = target: T1, Free fatty acid receptor 1; experiment: Agonist activity at human GPR40 expressed in HEK293 cells assessed as [3H]IP3 production in presence of 0.4% serum albumin; type: functional, cell-based; how it was run: as §2
[10] = target: Voltage-dependent L-type calcium channel subunit alpha-1C (Homo sapiens, UniProt Q13936); experiment: Inhibition of Cav1.2 calcium channel
[11] = test system: Mus musculus; experiment: Inhibition of glucose AUC in dextrose-treated lean mouse blood at 10 mg/kg, po treated 1 hr prior to dextrose challenge by intraperitoneal glucose tolerance test; type: functional
[12] = Volume of distribution in mouse; type: ADME, organism-based; conditions: in vivo
[13] = Cmax in mouse; type: ADME, organism-based; conditions: in vivo
[14] = Tmax in mouse; type: ADME, organism-based; conditions: in vivo
[15] = Oral bioavailability in mouse; type: ADME, organism-based; conditions: in vivo
[16] = Half life in mouse; type: ADME, organism-based; conditions: in vivo
[17] = Plasma clearance in mouse; type: ADME, organism-based

Free fatty acid receptor 1 (Mus musculus, UniProt Q76JU9), sequence (Q76JU9 whole entry): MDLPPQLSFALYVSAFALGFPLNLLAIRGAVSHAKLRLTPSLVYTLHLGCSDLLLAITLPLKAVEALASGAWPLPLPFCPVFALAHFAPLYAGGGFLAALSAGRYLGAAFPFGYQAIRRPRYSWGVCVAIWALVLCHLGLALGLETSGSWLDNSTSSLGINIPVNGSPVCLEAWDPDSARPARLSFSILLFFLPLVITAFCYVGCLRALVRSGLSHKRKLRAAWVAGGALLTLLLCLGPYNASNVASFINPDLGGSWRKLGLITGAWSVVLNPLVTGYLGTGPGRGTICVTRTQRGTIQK
T1 sequence (O14842 whole entry): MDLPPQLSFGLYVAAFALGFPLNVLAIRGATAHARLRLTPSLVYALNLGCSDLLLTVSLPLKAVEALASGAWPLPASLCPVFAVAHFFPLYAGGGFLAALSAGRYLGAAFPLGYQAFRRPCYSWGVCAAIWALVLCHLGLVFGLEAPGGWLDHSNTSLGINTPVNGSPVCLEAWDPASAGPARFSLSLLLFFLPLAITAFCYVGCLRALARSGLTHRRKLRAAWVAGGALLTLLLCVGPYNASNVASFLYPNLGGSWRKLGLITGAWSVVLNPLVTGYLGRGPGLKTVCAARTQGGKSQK
Cytochrome P450 3A4, sequence (P08684 whole entry): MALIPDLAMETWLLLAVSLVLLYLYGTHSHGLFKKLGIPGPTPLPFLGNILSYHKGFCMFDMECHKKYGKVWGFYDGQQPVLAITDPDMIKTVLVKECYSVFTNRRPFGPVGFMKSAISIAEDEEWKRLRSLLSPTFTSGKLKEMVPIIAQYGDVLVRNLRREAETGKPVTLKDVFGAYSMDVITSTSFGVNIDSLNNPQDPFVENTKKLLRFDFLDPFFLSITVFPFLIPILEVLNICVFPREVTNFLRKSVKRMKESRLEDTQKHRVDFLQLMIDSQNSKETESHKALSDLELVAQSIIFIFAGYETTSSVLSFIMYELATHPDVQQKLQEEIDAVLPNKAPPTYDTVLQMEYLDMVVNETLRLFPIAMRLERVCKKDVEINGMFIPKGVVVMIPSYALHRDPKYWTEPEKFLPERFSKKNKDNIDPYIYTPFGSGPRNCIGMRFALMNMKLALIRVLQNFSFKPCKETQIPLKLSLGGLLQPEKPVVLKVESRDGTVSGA
Voltage-dependent L-type calcium channel subunit alpha-1C, sequence (Q13936 whole entry): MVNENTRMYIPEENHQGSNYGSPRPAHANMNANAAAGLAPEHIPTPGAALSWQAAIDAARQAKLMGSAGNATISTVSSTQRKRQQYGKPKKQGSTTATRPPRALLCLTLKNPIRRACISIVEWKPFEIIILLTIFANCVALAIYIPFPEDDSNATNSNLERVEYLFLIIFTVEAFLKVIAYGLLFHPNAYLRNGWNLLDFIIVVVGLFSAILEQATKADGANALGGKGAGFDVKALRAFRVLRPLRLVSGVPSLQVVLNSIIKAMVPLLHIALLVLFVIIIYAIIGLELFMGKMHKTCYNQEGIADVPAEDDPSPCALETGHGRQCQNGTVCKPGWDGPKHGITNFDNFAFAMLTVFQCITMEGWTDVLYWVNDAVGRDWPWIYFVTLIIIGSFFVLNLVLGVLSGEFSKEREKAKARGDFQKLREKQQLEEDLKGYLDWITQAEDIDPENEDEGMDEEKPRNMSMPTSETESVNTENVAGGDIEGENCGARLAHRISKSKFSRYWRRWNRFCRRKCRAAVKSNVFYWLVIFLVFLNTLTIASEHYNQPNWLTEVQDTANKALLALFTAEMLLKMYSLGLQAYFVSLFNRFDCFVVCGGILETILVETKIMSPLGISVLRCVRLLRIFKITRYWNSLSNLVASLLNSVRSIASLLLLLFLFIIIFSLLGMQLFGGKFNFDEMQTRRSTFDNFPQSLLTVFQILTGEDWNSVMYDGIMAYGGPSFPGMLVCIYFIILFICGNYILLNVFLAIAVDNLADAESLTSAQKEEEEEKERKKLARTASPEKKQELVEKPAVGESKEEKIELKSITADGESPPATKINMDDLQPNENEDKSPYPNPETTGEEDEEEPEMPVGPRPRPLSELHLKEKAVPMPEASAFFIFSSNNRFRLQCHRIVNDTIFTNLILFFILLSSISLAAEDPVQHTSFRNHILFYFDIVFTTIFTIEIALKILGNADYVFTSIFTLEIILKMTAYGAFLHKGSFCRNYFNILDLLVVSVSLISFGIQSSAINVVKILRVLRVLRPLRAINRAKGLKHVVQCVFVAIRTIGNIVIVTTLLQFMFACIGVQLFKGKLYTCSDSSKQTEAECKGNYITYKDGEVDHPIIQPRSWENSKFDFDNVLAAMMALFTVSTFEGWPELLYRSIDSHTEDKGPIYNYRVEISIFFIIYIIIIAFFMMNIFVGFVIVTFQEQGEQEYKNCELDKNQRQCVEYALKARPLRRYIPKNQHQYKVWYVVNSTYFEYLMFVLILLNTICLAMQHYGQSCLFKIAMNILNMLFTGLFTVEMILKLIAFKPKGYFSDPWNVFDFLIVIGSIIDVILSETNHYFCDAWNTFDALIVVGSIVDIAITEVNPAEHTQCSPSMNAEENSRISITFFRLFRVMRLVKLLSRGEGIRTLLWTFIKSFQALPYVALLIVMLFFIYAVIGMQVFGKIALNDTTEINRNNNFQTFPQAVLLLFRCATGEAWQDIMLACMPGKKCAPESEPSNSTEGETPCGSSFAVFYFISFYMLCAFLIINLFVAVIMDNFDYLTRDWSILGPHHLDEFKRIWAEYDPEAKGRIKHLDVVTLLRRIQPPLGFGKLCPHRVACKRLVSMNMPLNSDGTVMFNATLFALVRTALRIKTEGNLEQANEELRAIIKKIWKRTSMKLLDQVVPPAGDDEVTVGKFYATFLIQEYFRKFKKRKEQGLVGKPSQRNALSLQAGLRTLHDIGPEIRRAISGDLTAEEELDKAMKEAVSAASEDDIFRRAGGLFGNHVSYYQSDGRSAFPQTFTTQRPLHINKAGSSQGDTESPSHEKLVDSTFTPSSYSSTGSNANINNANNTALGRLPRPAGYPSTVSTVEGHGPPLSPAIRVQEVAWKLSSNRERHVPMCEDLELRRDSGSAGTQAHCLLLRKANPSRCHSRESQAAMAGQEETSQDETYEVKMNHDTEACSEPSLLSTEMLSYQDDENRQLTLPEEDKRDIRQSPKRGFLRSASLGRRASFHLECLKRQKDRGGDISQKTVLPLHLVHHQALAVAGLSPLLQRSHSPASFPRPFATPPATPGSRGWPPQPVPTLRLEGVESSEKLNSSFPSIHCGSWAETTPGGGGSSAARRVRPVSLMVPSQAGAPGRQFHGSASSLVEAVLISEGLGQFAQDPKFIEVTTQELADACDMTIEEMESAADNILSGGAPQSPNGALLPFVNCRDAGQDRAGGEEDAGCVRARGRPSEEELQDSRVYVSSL
Cytochrome P450 2D6, sequence (P10635 whole entry): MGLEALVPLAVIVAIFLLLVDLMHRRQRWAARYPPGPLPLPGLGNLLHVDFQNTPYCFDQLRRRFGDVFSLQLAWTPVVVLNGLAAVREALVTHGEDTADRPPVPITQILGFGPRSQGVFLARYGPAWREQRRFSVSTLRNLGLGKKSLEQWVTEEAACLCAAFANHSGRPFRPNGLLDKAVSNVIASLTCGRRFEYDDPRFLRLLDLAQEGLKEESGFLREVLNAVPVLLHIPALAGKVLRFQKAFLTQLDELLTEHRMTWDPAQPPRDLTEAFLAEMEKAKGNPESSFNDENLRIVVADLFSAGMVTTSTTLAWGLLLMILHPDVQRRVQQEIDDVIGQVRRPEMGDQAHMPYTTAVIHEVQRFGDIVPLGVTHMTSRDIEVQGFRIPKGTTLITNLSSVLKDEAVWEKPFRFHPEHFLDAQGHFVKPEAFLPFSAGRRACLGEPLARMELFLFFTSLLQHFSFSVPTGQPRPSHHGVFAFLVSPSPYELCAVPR
Voltage-gated inwardly rectifying potassium channel KCNH2, sequence (Q12809 whole entry): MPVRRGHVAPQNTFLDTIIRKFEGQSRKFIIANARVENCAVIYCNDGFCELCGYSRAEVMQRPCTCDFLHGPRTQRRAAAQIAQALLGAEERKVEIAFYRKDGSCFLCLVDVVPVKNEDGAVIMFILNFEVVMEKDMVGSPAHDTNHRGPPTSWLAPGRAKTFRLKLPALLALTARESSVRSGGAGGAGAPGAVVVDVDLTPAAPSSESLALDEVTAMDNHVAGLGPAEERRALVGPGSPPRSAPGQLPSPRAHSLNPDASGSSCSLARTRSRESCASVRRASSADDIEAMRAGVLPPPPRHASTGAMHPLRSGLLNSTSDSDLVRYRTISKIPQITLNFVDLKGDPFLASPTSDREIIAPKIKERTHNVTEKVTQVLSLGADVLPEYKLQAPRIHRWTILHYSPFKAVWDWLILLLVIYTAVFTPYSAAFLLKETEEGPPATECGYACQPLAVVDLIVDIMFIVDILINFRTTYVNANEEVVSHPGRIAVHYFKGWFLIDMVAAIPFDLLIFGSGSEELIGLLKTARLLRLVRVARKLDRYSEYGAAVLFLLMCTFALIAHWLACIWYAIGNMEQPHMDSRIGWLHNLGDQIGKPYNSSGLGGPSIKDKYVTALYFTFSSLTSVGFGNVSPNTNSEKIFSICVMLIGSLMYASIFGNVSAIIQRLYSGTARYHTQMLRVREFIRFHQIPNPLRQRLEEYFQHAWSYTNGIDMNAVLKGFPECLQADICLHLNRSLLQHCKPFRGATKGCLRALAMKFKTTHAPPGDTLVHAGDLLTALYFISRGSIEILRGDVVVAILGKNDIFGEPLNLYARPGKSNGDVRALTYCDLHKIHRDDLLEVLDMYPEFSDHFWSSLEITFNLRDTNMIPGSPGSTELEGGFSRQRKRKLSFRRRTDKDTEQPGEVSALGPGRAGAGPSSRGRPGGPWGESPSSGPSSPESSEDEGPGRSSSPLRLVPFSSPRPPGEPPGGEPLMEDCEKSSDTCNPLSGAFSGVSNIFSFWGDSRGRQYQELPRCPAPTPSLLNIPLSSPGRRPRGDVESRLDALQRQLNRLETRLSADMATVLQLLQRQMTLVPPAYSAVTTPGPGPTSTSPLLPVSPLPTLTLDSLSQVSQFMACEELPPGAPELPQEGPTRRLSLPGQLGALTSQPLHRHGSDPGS

Compound	EC50 [1] [nM]	EC50 [2] [nM]	IC50 [3] [nM]	further results
O=C(O)CCc1ccc(Oc2ccc(Cl)cc2Cl)cc1	1360	–	–	–
O=C(O)CCc1ccc(Oc2ccc(C(F)(F)F)cc2Cl)cc1	686	–	–	–
O=C(O)C(Cc1ccc(Oc2ccc(C(F)(F)F)cc2Cl)cc1)C(=O)O	970	–	–	–
O=C1NC(=O)C(Cc2ccc(Oc3ccc(F)cc3)cc2)S1 (stereo unspecified)	474	–	–	–
CC#CC(CC(=O)O)c1ccc(O[C@@H]2CCc3ccccc32)cc1 (mixture of isomers)	31	47	42	–
CC#CC(CC(=O)O)c1ccc(OC2CCCc3nc(-c4ccc(C)cc4)sc32)cc1 (mixture of isomers)	51	100	23	–
CC#CC(CC(=O)O)c1ccc(Oc2ccc(C(F)(F)F)cc2OC(F)F)cc1F (racemic)	113	104	49	IC50 [4]: > 50000 nM; IC50 [5]: 25000 nM; IC50 [6]: > 50000 nM; IC50 [7]: 28000 nM; EC50 [8]: 306 nM; EC50 [9]: 349 nM; IC50 [10]: 25600 nM
CC(CC(=O)O)c1ccc(Oc2ccc(Cl)cc2Cl)cc1 (racemic)	2480	–	–	–
CC#CC(CC(=O)O)c1ccc(Oc2ccc(C(F)(F)F)cc2C)cc1 (racemic)	94	127	40	–
CC#CC(CC(=O)O)c1ccc(Oc2ccc(C(F)(F)F)cc2OC(F)F)cc1 (racemic)	71	77	12	inhibition in vivo at 10 mg/kg [11]: 66%; IC50 [4]: > 50000 nM; IC50 [5]: > 60000 nM; IC50 [6]: > 50000 nM; IC50 [7]: > 50000 nM; Vd [12]: 0.31 L/kg; Cmax [13]: 12 µM; Tmax [14]: 4 h; EC50 [8]: 436 nM; bioavailability [15]: 112%; EC50 [9]: 455 nM; half-life [16]: 7.8 h; IC50 [10]: > 30000 nM; clearance [17]: 0.49 mL/min/kg
CC#CC(CC(=O)O)c1ccc(Oc2ccc(C#N)cc2Cl)cc1 (racemic)	42	48	23	EC50 [8]: 519 nM; EC50 [9]: 597 nM
CC#CC(CC(=O)O)c1ccc(Oc2ccc(C#N)cc2Br)cc1 (racemic)	85	88	36	–
CC#CC(CC(=O)O)c1ccc(Oc2ccc(C#N)c3ccccc23)cc1 (racemic)	53	93	13	EC50 [8]: 172 nM; EC50 [9]: 247 nM
CC#CC(CC(=O)O)c1ccc(Oc2ccc(C(F)(F)F)c3ccccc23)cc1 (racemic)	1400	1250	211	–
CC#CC(CC(=O)O)c1ccc(Oc2ncc(C(F)(F)F)cc2Cl)cc1 (racemic)	108	95	30	EC50 [8]: 409 nM
CC#CC(CC(=O)O)c1ccc(Oc2ncc(Br)cn2)cc1 (racemic)	1570	1480	433	–
CC#CC(CC(=O)O)c1ccc(Oc2nccnc2C#N)cc1 (racemic)	1580	985	2490	–
CC#CC(CC(=O)O)c1ccc(Oc2nccc3ccccc23)cc1 (racemic)	394	149	342	–
CC#CC(c1ccc(OCc2ccccc2)cc1)C1OC(=O)NC1=O (racemic)	954	3710	4400	–
CC#CC(CC(=O)O)c1ccc(OC2CCCC2)cc1 (racemic)	114	124	312	–
CC#C[C@]1(c2ccc(Oc3ccc(C(F)(F)F)cc3Cl)cc2)C[C@@H]1C(=O)O (racemic)	2820	871	3440	–
CC#C[C@]1(c2ccc(Oc3ccc(C(F)(F)F)cc3Cl)cc2)C[C@H]1C(=O)O (racemic)	24500	> 40000	> 10000	–
CC#CC(c1ccc(Oc2ccc(C(F)(F)F)cc2OC(F)F)cc1)C1OC(=O)NC1=O (racemic)	124	266	19	EC50 [8]: 224 nM; EC50 [9]: 249 nM
CC#C[C@H](c1ccc(Oc2ccc(C(F)(F)F)cc2OC(F)F)cc1)[C@H]1OC(=O)NC1=O (racemic)	7580	7060	2410	–
CC#C[C@@H](c1ccc(Oc2ccc(C(F)(F)F)cc2OC(F)F)cc1)[C@H]1OC(=O)NC1=O (racemic)	130	136	151	IC50 [4]: > 50000 nM; Vd [12]: 0.47 L/kg; Cmax [13]: 5.5 µM; Tmax [14]: 4.7 h; bioavailability [15]: 93%; half-life [16]: 7 h; IC50 [10]: 5100 nM; clearance [17]: 0.85 mL/min/kg
